Assay: Toxicity liver stage against HepG2, at 10uM
Format: cell-based
Set-up: test concentration 10 uM, cell line HepG2-A16-CD81EGFP
Settings: human, HepG2-A16-CD81EGFP cells; read-out: INHIBITION
How it was run: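 Uninfected HepG2-A16-CD81EGFP cells, 3 × 10^3 per well, 1536-well, plated on prespotted compound at 10 μM final, parasite-free screening media added to match infected plates; puromycin 10 μM positive, DMSO 0.5% negative; run in parallel with 48 h PbLuc assay at 37 °C, 5% CO2; viability by CellTiter-Glo luminescence, normalized to controls.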

Compound | cytotoxicity at 10 µM [%]
CCc1ccc(OCCn2cccn2)cc1 | 8.95
CC(C)c1nn2c(-c3cnn(C)c3)nnc2s1 | -8.75
Cn1cc(CN2C[C@@H]3OCCN(CC4CCCC4)[C@@H]3C2)cn1 | -163
CNC(=O)[C@H]1C[C@@H]2CN(C(=O)c3ccc(C)o3)C[C@@H]2N1S(C)(=O)=O | -2.33
COCC(=O)N1CCC2(C1)c1ccccc1S(=O)(=O)N2CCC(C)C (stereo not given) | -4.26
O=C(c1cc[nH]n1)N1CCOCC2(C1)CN(c1ccccc1)C(=O)CO2 (stereo not given) | -4.96
O=S(=O)(c1ccc(F)cc1)N1CCCn2cnc(CN3CCCC3)c2C1 | 7.78
COCCN1C(=O)C[C@@H]2[C@H]1CCN2C(=O)c1ccc[nH]1 | -1.34
COc1nn(C)cc1C(=O)N1CCC(c2nnc(C3CC3)o2)CC1 | 5.14
CN1CCCC1c1nccnc1-c1ccc(C(=O)O)cc1 (stereo not given) | 11
COc1ccccc1C1Cn2c(C)cnc2CN1Cc1c[nH]nc1C (stereo not given) | 2.79
Cc1cc(F)c2c(c1)CCCN2Cc1cc(=O)n(C)c(=O)n1C | 8.1
Cc1ccc(C)c(CN(CC(N)=O)C(C)C)c1 | 0.477
N#CC1(NC(=O)c2cc(Cl)c3c(c2)OCCCO3)CCC1 | -8.42
CC(C)N(CC(N)=O)Cc1c(Cl)ccc2cccnc12 | 11.8
Nc1nccnc1C(=O)NC1CCN(Cc2ccccc2)C1 (stereo not given) | 11.9
NCC(CO)Cc1cccc(OC(F)(F)F)c1 (stereo not given) | 3.2
c1ccc(-n2cncn2)c(CNCCn2cccn2)c1 | -4.29
CC(C)(C(=O)NCc1ccccc1F)n1cc(Br)cn1 | 0.296
O=C(COCC1CC1)N1CCN(C(=O)Cc2ccccn2)CC1 | 10.3
O=C(C1SCCc2sccc21)N1CCN(C2CC2)C(=O)C1 (stereo not given) | 3.24
Cc1ccc(NC(=O)N2CCOC(C(N)=O)C2)cc1C(F)(F)F (stereo not given) | -146
COc1ccc(CNCCc2cc(F)cc3c2OCOC3)cc1OC | -6.9

Compound | cytotoxicity at 10 µM [%]
CC(C)OCCN1CCN(C(=O)c2cccc(-n3cccn3)n2)CC1 | -3.88
CCCS(=O)(=O)NC(=O)c1sc(C2CCCC2)nc1C | 0.521
CCN(C(=O)c1cc2c([nH]c1=O)CCCC2=O)C1CCCCC1 | -4.07
CCN(CC)S(=O)(=O)CCNC(=O)c1cc2cccc(F)c2o1 | -3.12
CCNC(=O)C1CCCN(Cn2nc(C(C)(C)C)ccc2=O)C1 (stereo not given) | 10.1
CCc1sc(C(=O)Nc2cnn(CC(N)=O)c2)cc1C | -2.68
Cn1cc(CNCCNc2ncc(Cl)cc2Cl)cn1 | -6.42
CN(Cc1ccc2c(c1)OCO2)C(=O)C1CC(c2cccc(F)c2)=NO1 (stereo not given) | 10.7
COC(=O)CC1CN(Cc2c(Cl)ccc3cccnc23)CCO1 (stereo not given) | 8.36
CS(=O)(=O)c1nnc(NC(=O)CCc2cccc(Cl)c2)[nH]1 | -20.4
CCN(CC1CN(CCc2ccccn2)CCO1)c1cccnn1 (stereo not given) | -6
CC(=O)N(C)CC(=O)Nc1cccc(N2CCN(CC3CC3)CC2)c1 | 1.75
Cc1ccc2c(c1)OCCCC2NCc1nnc2n1CCCCC2 (stereo not given) | -7.89
CN(Cc1cccc(Cl)c1)S(=O)(=O)N1CCOCC1 | -8.2
COCCn1c2c(ccc1=O)CCN(C(=O)Cc1cccs1)CC2 | 1.44
CN(Cc1ccccn1)C(=O)c1cc(CN2CCC(O)CC2)on1 | 0.852
O=C(O)[C@@H]1CN(C(=O)CCCc2ccc(F)cc2)C[C@H]1C1CC1 | 0.832
Cc1cnn(C(C)C2CC2)c1NC(=O)c1ncccc1O (stereo not given) | 7.4
CCN(C)CC(=O)N1CCc2nc(NC)nc(C(=O)N3CCCC3)c2C1 | -120
CCOC(=O)[C@]12CCCN(Cc3nccs3)C[C@H]1CN(CCOC)C2 | 1.36
CCNc1nc2cn(-c3ccc(CC)cc3)c(=O)c-2c[nH]1 | -3.31
COC1C[C@@H]2CN(C(=O)c3cc4cccc(F)c4[nH]3)C[C@@H]2C1 (stereo not given in full) | 1.51

Source: ChEMBL document CHEMBL4513216, “Probing the Open Global Health Chemical Diversity Library for Multistage-Active Starting Points for Next-Generation Antimalarials” (ACS Infect Dis, 2020)
